Converted amounts (≈) assume the structure as drawn. Each block holds one molecule with its values, some of them ahead of it. The source made the active and inactive calls. The calls are words filed in the database; no cut-off is given here.
Experiments:
BXPC-3 = experiment: Antiproliferative activity against human BxPC3 cells after 24 hrs by MTT assay; type: functional, cell-based; details: BXPC-3, 24 h
MCF7 [1] = experiment: Antiproliferative activity against human MCF7 cells after 24 hrs by MTT assay; type: functional, cell-based; details: MCF7, 24 h
PC-3 = experiment: Antiproliferative activity against human PC3 cells after 24 hrs by MTT assay; type: functional, cell-based; details: PC-3, 24 h
[2] = Solubility of the compound in water at pH 7.4 by HPLC method; type: physicochemical
Procedure, shortened: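 Aqueous solubility measured at pH 7.4, with samples quantified by HPLC.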

[3] = Half life in rat liver microsomes in presence of NADPH by HPLC method; type: ADME, microsome
Procedure, shortened: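 Compounds incubated with rat liver microsomes plus NADPH. Remaining compound quantified by HPLC at 0, 5, 10, 20, 30, 45, 60 and 90 min, and half-life calculated.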

Vitamin D3 receptor = target: T1, Vitamin D3 receptor (Homo sapiens, UniProt P11473); experiment: Displacement of fluormone VDR red from human full-length VDR after 4 hrs by fluorescence polarization assay
T1 sequence (P11473 whole entry): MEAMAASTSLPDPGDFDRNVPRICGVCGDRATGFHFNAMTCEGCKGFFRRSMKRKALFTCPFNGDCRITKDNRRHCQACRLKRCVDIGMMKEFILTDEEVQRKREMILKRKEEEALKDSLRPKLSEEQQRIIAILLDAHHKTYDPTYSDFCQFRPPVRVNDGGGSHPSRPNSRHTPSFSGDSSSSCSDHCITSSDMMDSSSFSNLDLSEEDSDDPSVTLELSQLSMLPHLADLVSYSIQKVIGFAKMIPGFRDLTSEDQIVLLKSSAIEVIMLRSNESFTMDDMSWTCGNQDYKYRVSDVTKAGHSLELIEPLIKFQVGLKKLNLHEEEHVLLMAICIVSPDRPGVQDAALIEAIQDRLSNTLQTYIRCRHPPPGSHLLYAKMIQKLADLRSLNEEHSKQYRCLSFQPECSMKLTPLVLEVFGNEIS

[4] = target: T2, Retinoic acid receptor RXR-alpha/Vitamin D3 receptor (Homo sapiens, UniProt P11473+P19793); experiment: Transactivation of recombinant human VDR/RXRalpha expressed in HEK293 cells after 24 hrs by Dual-luciferase reporter gene assay; type: cell-based
T2 sequence (P11473 whole entry): T1 sequence (P11473 whole entry)
T2 sequence (P19793 whole entry): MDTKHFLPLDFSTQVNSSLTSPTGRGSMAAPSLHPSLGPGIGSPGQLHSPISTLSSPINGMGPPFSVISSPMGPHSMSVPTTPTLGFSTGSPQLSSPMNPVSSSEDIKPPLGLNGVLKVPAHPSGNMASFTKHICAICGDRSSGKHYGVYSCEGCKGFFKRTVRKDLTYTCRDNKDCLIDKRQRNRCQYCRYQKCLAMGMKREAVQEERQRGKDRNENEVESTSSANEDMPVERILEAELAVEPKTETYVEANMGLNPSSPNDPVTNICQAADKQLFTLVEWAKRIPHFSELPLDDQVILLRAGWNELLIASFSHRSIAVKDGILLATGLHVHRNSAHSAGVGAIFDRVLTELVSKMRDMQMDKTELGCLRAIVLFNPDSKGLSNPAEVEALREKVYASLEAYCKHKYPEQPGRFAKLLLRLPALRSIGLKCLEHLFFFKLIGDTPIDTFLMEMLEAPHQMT

MCF7 [5] = experiment: Cell cycle arrest in human MCF7 cells expressing scrambled siRNA assessed as accumulation at G0/G1 phase at 1 uM after 24 hrs by propidium iodide staining based flow cytometry (reference value: 49.28%); type: functional
MCF7 [6] = experiment: Antiproliferative activity against human MCF7 cells expressing VDR siRNA assessed as reduction in BrdU incorporation after 16 hrs by ELISA; type: functional, cell-based; details: MCF7, 16 h
MCF7 [7] = experiment: Cell cycle arrest in human MCF7 cells expressing scrambled siRNA assessed as accumulation at G2/M phase at 1 uM after 24 hrs by propidium iodide staining based flow cytometry (reference value: 19.6%); type: functional
MCF7 [8] = experiment: Cell cycle arrest in human MCF7 cells expressing scrambled siRNA assessed as accumulation at S phase at 1 uM after 24 hrs by propidium iodide staining based flow cytometry (reference value: 29.79%); type: functional
MCF7 [9] = experiment: Cell cycle arrest in human MCF7 cells expressing VDR siRNA assessed as accumulation at G0/G1 phase at 1 uM after 24 hrs by propidium iodide staining based flow cytometry (reference value: 49.17%); type: functional
MCF7 [10] = experiment: Cell cycle arrest in human MCF7 cells expressing VDR siRNA assessed as accumulation at G2/M phase at 1 uM after 24 hrs by propidium iodide staining based flow cytometry (reference value: 17.57%); type: functional
MCF7 [11] = experiment: Cell cycle arrest in human MCF7 cells expressing VDR siRNA assessed as accumulation at S phase at 1 uM after 24 hrs by propidium iodide staining based flow cytometry (reference value: 32%); type: functional
MCF7 [12] = experiment: Induction of apoptosis in human MCF7 cells expressing scrambled siRNA assessed as live cells at 1 uM after 24 hrs by Annexin-V-FITC/propidium iodide staining based flow cytometry (reference value: 97.93%); type: functional
MCF7 [13] = experiment: Induction of apoptosis in human MCF7 cells expressing scrambled siRNA assessed as early apoptotic cells at 1 uM after 24 hrs by Annexin-V-FITC/propidium iodide staining based flow cytometry (reference value: 0.93%); type: functional
MCF7 [14] = experiment: Induction of apoptosis in human MCF7 cells expressing scrambled siRNA assessed as late apoptotic cells at 1 uM after 24 hrs by Annexin-V-FITC/propidium iodide staining based flow cytometry (reference value: 0.98%); type: functional
MCF7 [15] = experiment: Induction of apoptosis in human MCF7 cells expressing scrambled siRNA assessed as necrotic cells at 1 uM after 24 hrs by Annexin-V-FITC/propidium iodide staining based flow cytometry (reference value: 0.16%); type: functional
MCF7 [16] = experiment: Induction of apoptosis in human MCF7 cells expressing VDR siRNA assessed as live cells at 1 uM after 24 hrs by Annexin-V-FITC/propidium iodide staining based flow cytometry (reference value: 98.35%); type: functional
MCF7 [17] = experiment: Induction of apoptosis in human MCF7 cells expressing VDR siRNA assessed as early apoptotic cells at 1 uM after 24 hrs by Annexin-V-FITC/propidium iodide staining based flow cytometry (reference value: 0.49%); type: functional
MCF7 [18] = experiment: Induction of apoptosis in human MCF7 cells expressing VDR siRNA assessed as late apoptotic cells at 1 uM after 24 hrs by Annexin-V-FITC/propidium iodide staining based flow cytometry (reference value: 1.01%); type: functional
MCF7 [19] = experiment: Induction of apoptosis in human MCF7 cells expressing VDR siRNA assessed as necrotic cells at 1 uM after 24 hrs by Annexin-V-FITC/propidium iodide staining based flow cytometry (reference value: 0.15%); type: functional
[20] = AUC in Sprague-Dawley rat at 5 mg/kg, iv by HPLC method; type: ADME, organism-based; details: in vivo
Procedure, shortened: (§1)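 Male Sprague-Dawley rats, 180–220 g, n = 3 per group. Dosed iv at 5 mg/kg or ip at 20 mg/kg in ethanol/EL/saline (1:1:18). Plasma sampled at 0, 0.083, 0.167, 0.25, 0.5, 1, 2, 4, 8, 12 and 24 h and centrifuged 12000 rpm for 10 min. Plasma drug measured by HPLC; parameters by PK modelling; mean ± SD.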

[21] = Half life in Sprague-Dawley rat at 5 mg/kg, iv by HPLC method; type: ADME, organism-based; details: in vivo; procedure, shortened: as §1
[22] = Mean residence time in Sprague-Dawley rat at 5 mg/kg, iv by HPLC method; type: ADME, organism-based; details: in vivo; procedure, shortened: as §1
[23] = Clearance in Sprague-Dawley rat at 5 mg/kg, iv by HPLC method; type: ADME, organism-based; details: in vivo; procedure, shortened: as §1
[24] = AUC in Sprague-Dawley rat at 20 mg/kg, ip by HPLC method; type: ADME, organism-based; details: in vivo; procedure, shortened: as §1
[25] = Half life in Sprague-Dawley rat at 20 mg/kg, ip by HPLC method; type: ADME, organism-based; details: in vivo; procedure, shortened: as §1
[26] = Mean residence time in Sprague-Dawley rat at 20 mg/kg, ip by HPLC method; type: ADME, organism-based; details: in vivo; procedure, shortened: as §1
[27] = Clearance in Sprague-Dawley rat at 20 mg/kg, ip by HPLC method; type: ADME, organism-based; details: in vivo; procedure, shortened: as §1
[28] = Bioavailability in Sprague-Dawley rat at 20 mg/kg, ip by HPLC method; type: ADME, organism-based; details: in vivo; procedure, shortened: as §1
MCF7 [29] = experiment: Antitumor activity against human MCF7 cells xenografted in Balb/c nude mouse assessed as reduction in tumor growth at 10 mg/kg, ip administered three times a week for three weeks starting from day 7 after tumor cell inoculation; type: functional, organism-based
Procedure, shortened: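 […] BALB/c-nu mice, 10 weeks old. 1×10^7 MCF-7 cells injected into the left fourth mammary fat pad; dosing began at about 50 mm3 tumour volume (day 7), n = 5 per group. Dosed ip at 10 mg/kg in ethanol/EL/saline 1:1:18, three times weekly for three weeks. Tumour volume by calipers = length × width² × 0.5; tumour weight and body weight recorded.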

IC50 (BXPC-3): 15.3 µM | IC50 (MCF7 [1]): 10.8 µM | IC50 (PC-3): 9.52 µM | solubility [2]: 35.7 µg/mL (≈ 67.8 µM) | half-life [3]: 0.729 h
Compound: CCn1c(C(=O)N[C@@H](C)CO)ccc1C(CC)(CC)c1ccc(OCS(=O)(=O)c2ccccc2)c(C)c1

IC50 (BXPC-3): 15.8 µM | IC50 (MCF7 [1]): 18.2 µM | IC50 (PC-3): 8.5 µM | IC50 (Vitamin D3 receptor): 0.115 µM | EC50 [4]: 0.00681 µM | IC50 (MCF7 [6]): > 50 µM | solubility [2]: 1.7 µg/mL (≈ 3.6 µM) | half-life [3]: 0.429 h | AUC [20]: 4650 ng·h/mL | half-life [21]: 2.89 h | MRT [22]: 5.54 h | clearance [23]: 18 mL/min | AUC [24]: 6040 ng·h/mL | half-life [25]: 3.47 h | MRT [26]: 5.5 h | CL/F [27]: 55.2 mL/min | bioavailability [28]: 32.5%
Compound: CCn1c(C(=O)N[C@@H](C)CO)ccc1C(CC)(CC)c1ccc(OCC(O)C(C)(C)C)c(C)c1 (some centres not stated)
Activity (MCF7 [5]): 55.43% | Activity (MCF7 [7]): 11.69% | Activity (MCF7 [8]): 31.41% | Activity (MCF7 [9]): 51.05% | Activity (MCF7 [10]): 18.59% | Activity (MCF7 [11]): 29.44% | Activity (MCF7 [12]): 95.55% | Activity (MCF7 [13]): 1.31% | Activity (MCF7 [14]): 2.88% | Activity (MCF7 [15]): 0.26% | Activity (MCF7 [16]): 96.87% | Activity (MCF7 [17]): 0.99% | Activity (MCF7 [18]): 1.79% | Activity (MCF7 [19]): 0.35% | Activity (MCF7 [29]): Active

IC50 (BXPC-3): 7.72 µM | IC50 (MCF7 [1]): 25.5 µM | IC50 (PC-3): 7.3 µM | solubility [2]: 27.8 µg/mL (≈ 50.1 µM) | half-life [3]: 0.772 h
Compound: CCn1c(C(=O)N[C@H](CO)C(C)C)ccc1C(CC)(CC)c1ccc(OCS(=O)(=O)c2ccccc2)c(C)c1

From ChEMBL document CHEMBL4270638, “Sulfonyl-containing phenyl-pyrrolyl pentane analogues: Novel non-secosteroidal vitamin D receptor modulators with favorable physicochemical properties, pharmacokinetic properties and anti-tumor activity” (Eur J Med Chem, 2018)
